Data as given in ChEMBL document CHEMBL5058577, “EUbOPEN Chemogenomics Library 2 (Multiplex)” (2022).

System: HEK-293T
Assay: Multiplex assay against HEK293T
Format: toxicity, cell-based
Conditions: human
Method in brief: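 Tubulin, mitochondrial-mass and membrane-permeability phenotypes are per cents of healthy-nucleus cells. Cells were gated by CellPathfinder machine learning into Hoechst high-intensity objects or normal cells, normal cells into healthy, pyknosed or fragmented nuclei, and pyknosed cells into mitotic or apoptotic. Before that, live cells stained at seeding with Hoechst33342, BioTracker Green Microtubule Cytoskeleton Dye, MitoTracker Red and Annexin V Alexa Fluor 680 were imaged on a CQ1 microscope at 37°C and 5% CO2 after compound addition.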

[1] = 12 h, 1 µM, compound concentration 1 uM, replicate 1
[2] = 12 h, 1 µM, compound concentration 1 uM, replicate 2
[3] = 12 h, 10 µM, compound concentration 10 uM, replicate 1
[4] = 12 h, 10 µM, compound concentration 10 uM, replicate 2
[5] = 24 h, 1 µM, compound concentration 1 uM, replicate 1
[6] = 24 h, 1 µM, compound concentration 1 uM, replicate 2
[7] = 24 h, 10 µM, compound concentration 10 uM, replicate 1
[8] = 24 h, 10 µM, compound concentration 10 uM, replicate 2
[9] = 48 h, 1 µM, compound concentration 1 uM, replicate 1
[10] = 48 h, 1 µM, compound concentration 1 uM, replicate 2
[11] = 48 h, 10 µM, compound concentration 10 uM, replicate 1
[12] = 48 h, 10 µM, compound concentration 10 uM, replicate 2

## Cc1ccc(C(C)(O)c2nc3ccccc3s2)c(C)c1 (stereo not given)
[1]
  Population Apoptotic (%): 30%
  Population Fragmented Nuclei (%): 19%
  Population Healthy Nuclei (%): 72%
  Population Hoechst High Intensity Objects (%): 4%
  Population Membrane Permeable-Phenotype (%): 1%
  Population Mitochondria Different-Phenotype (%): 36%
  Population Mitotic Cells (%): 70%
  Population Normal (%): 95%
  Population Pyknosed Nuclei (%): 8%
  Population Tubulin-Different-Phenotype (%): 30%
  Total Cell Count: 483
[2]
  Population Apoptotic (%): 41%
  Population Fragmented Nuclei (%): 4%
  Population Healthy Nuclei (%): 79%
  Population Hoechst High Intensity Objects (%): 5%
  Population Membrane Permeable-Phenotype (%): 0%
  Population Mitochondria Different-Phenotype (%): 63%
  Population Mitotic Cells (%): 58%
  Population Normal (%): 94%
  Population Pyknosed Nuclei (%): 16%
  Population Tubulin-Different-Phenotype (%): 25%
  Total Cell Count: 308
[3]
  Population Apoptotic (%): 56%
  Population Fragmented Nuclei (%): 5%
  Population Healthy Nuclei (%): 82%
  Population Hoechst High Intensity Objects (%): 8%
  Population Membrane Permeable-Phenotype (%): 0%
  Population Mitochondria Different-Phenotype (%): 62%
  Population Mitotic Cells (%): 43%
  Population Normal (%): 91%
  Population Pyknosed Nuclei (%): 12%
  Population Tubulin-Different-Phenotype (%): 44%
  Total Cell Count: 412
[4]
  Population Apoptotic (%): 36%
  Population Fragmented Nuclei (%): 7%
  Population Healthy Nuclei (%): 78%
  Population Hoechst High Intensity Objects (%): 7%
  Population Mitochondria Different-Phenotype (%): 72%
  Population Mitotic Cells (%): 63%
  Population Normal (%): 92%
  Population Pyknosed Nuclei (%): 13%
  Population Tubulin-Different-Phenotype (%): 25%
  Total Cell Count: 318
[5]
  Population Apoptotic (%): 26%
  Population Fragmented Nuclei (%): 18%
  Population Healthy Nuclei (%): 73%
  Population Hoechst High Intensity Objects (%): 3%
  Population Membrane Permeable-Phenotype (%): 1%
  Population Mitochondria Different-Phenotype (%): 15%
  Population Mitotic Cells (%): 73%
  Population Normal (%): 96%
  Population Pyknosed Nuclei (%): 8%
  Population Tubulin-Different-Phenotype (%): 11%
  Total Cell Count: 645
[6]
  Population Apoptotic (%): 32%
  Population Fragmented Nuclei (%): 6%
  Population Healthy Nuclei (%): 85%
  Population Membrane Permeable-Phenotype (%): 0%
  Population Mitochondria Different-Phenotype (%): 36%
  Population Mitotic Cells (%): 67%
  Population Pyknosed Nuclei (%): 7%
  Population Tubulin-Different-Phenotype (%): 16%
  Total Cell Count: 447
[7]
  Population Apoptotic (%): 28%
  Population Fragmented Nuclei (%): 6%
  Population Healthy Nuclei (%): 82%
  Population Hoechst High Intensity Objects (%): 8%
  Population Membrane Permeable-Phenotype (%): 0%
  Population Mitochondria Different-Phenotype (%): 42%
  Population Mitotic Cells (%): 71%
  Population Normal (%): 91%
  Population Pyknosed Nuclei (%): 11%
  Population Tubulin-Different-Phenotype (%): 34%
  Total Cell Count: 487
[8]
  Population Apoptotic (%): 36%
  Population Fragmented Nuclei (%): 10%
  Population Healthy Nuclei (%): 78%
  Population Hoechst High Intensity Objects (%): 6%
  Population Mitochondria Different-Phenotype (%): 63%
  Population Mitotic Cells (%): 63%
  Population Normal (%): 93%
  Population Pyknosed Nuclei (%): 10%
  Population Tubulin-Different-Phenotype (%): 23%
  Total Cell Count: 379
[9]
  Population Apoptotic (%): 17%
  Population Fragmented Nuclei (%): 20%
  Population Healthy Nuclei (%): 73%
  Population Hoechst High Intensity Objects (%): 2%
  Population Membrane Permeable-Phenotype (%): 1%
  Population Mitochondria Different-Phenotype (%): 15%
  Population Mitotic Cells (%): 82%
  Population Normal (%): 97%
  Population Pyknosed Nuclei (%): 5%
  Population Tubulin-Different-Phenotype (%): 12%
  Total Cell Count: 964
[10]
  Population Apoptotic (%): 34%
  Population Fragmented Nuclei (%): 13%
  Population Healthy Nuclei (%): 78%
  Population Hoechst High Intensity Objects (%): 3%
  Population Mitochondria Different-Phenotype (%): 22%
  Population Mitotic Cells (%): 65%
  Population Normal (%): 96%
  Population Pyknosed Nuclei (%): 8%
  Population Tubulin-Different-Phenotype (%): 11%
  Total Cell Count: 621
[11]
  Population Apoptotic (%): 33%
  Population Fragmented Nuclei (%): 14%
  Population Healthy Nuclei (%): 76%
  Population Hoechst High Intensity Objects (%): 2%
  Population Membrane Permeable-Phenotype (%): 0%
  Population Mitochondria Different-Phenotype (%): 28%
  Population Mitotic Cells (%): 66%
  Population Normal (%): 97%
  Population Pyknosed Nuclei (%): 9%
  Population Tubulin-Different-Phenotype (%): 18%
  Total Cell Count: 713
[12]
  Population Apoptotic (%): 50%
  Population Fragmented Nuclei (%): 13%
  Population Healthy Nuclei (%): 80%
  Population Hoechst High Intensity Objects (%): 3%
  Population Membrane Permeable-Phenotype (%): 1%
  Population Mitochondria Different-Phenotype (%): 33%
  Population Mitotic Cells (%): 50%
  Population Normal (%): 96%
  Population Pyknosed Nuclei (%): 5%
  Population Tubulin-Different-Phenotype (%): 13%
  Total Cell Count: 508

## CN(C)c1ccnc2sc3c(=O)n(N4CCCCCC4)cnc3c12
[1]
  Population Apoptotic (%): 45%
  Population Fragmented Nuclei (%): 9%
  Population Healthy Nuclei (%): 76%
  Population Hoechst High Intensity Objects (%): 4%
  Population Membrane Permeable-Phenotype (%): 1%
  Population Mitochondria Different-Phenotype (%): 50%
  Population Mitotic Cells (%): 54%
  Population Normal (%): 95%
  Population Pyknosed Nuclei (%): 13%
  Population Tubulin-Different-Phenotype (%): 43%
  Total Cell Count: 360
[2]
  Population Apoptotic (%): 51%
  Population Fragmented Nuclei (%): 5%
  Population Healthy Nuclei (%): 82%
  Population Hoechst High Intensity Objects (%): 8%
  Population Membrane Permeable-Phenotype (%): 0%
  Population Mitochondria Different-Phenotype (%): 67%
  Population Mitotic Cells (%): 48%
  Population Normal (%): 91%
  Population Pyknosed Nuclei (%): 12%
  Population Tubulin-Different-Phenotype (%): 25%
  Total Cell Count: 335
[3]
  Population Apoptotic (%): 36%
  Population Fragmented Nuclei (%): 4%
  Population Healthy Nuclei (%): 81%
  Population Hoechst High Intensity Objects (%): 10%
  Population Membrane Permeable-Phenotype (%): 0%
  Population Mitochondria Different-Phenotype (%): 78%
  Population Mitotic Cells (%): 63%
  Population Normal (%): 89%
  Population Pyknosed Nuclei (%): 14%
  Population Tubulin-Different-Phenotype (%): 79%
  Total Cell Count: 387
[4]
  Population Apoptotic (%): 59%
  Population Fragmented Nuclei (%): 9%
  Population Healthy Nuclei (%): 72%
  Population Hoechst High Intensity Objects (%): 13%
  Population Mitochondria Different-Phenotype (%): 76%
  Population Mitotic Cells (%): 40%
  Population Normal (%): 86%
  Population Pyknosed Nuclei (%): 17%
  Population Tubulin-Different-Phenotype (%): 59%
  Total Cell Count: 308
[5]
  Population Apoptotic (%): 30%
  Population Fragmented Nuclei (%): 10%
  Population Healthy Nuclei (%): 76%
  Population Hoechst High Intensity Objects (%): 4%
  Population Membrane Permeable-Phenotype (%): 1%
  Population Mitochondria Different-Phenotype (%): 27%
  Population Mitotic Cells (%): 70%
  Population Normal (%): 95%
  Population Pyknosed Nuclei (%): 12%
  Population Tubulin-Different-Phenotype (%): 24%
  Total Cell Count: 510
[6]
  Population Apoptotic (%): 25%
  Population Fragmented Nuclei (%): 7%
  Population Healthy Nuclei (%): 84%
  Population Hoechst High Intensity Objects (%): 5%
  Population Membrane Permeable-Phenotype (%): 0%
  Population Mitochondria Different-Phenotype (%): 51%
  Population Mitotic Cells (%): 74%
  Population Normal (%): 94%
  Population Pyknosed Nuclei (%): 7%
  Population Tubulin-Different-Phenotype (%): 22%
  Total Cell Count: 470
[7]
  Population Apoptotic (%): 42%
  Population Fragmented Nuclei (%): 7%
  Population Healthy Nuclei (%): 76%
  Population Hoechst High Intensity Objects (%): 8%
  Population Membrane Permeable-Phenotype (%): 0%
  Population Mitochondria Different-Phenotype (%): 80%
  Population Mitotic Cells (%): 57%
  Population Normal (%): 91%
  Population Pyknosed Nuclei (%): 16%
  Population Tubulin-Different-Phenotype (%): 71%
  Total Cell Count: 428
[8]
  Population Apoptotic (%): 66%
  Population Fragmented Nuclei (%): 10%
  Population Healthy Nuclei (%): 74%
  Population Hoechst High Intensity Objects (%): 13%
  Population Mitochondria Different-Phenotype (%): 75%
  Population Mitotic Cells (%): 33%
  Population Normal (%): 86%
  Population Pyknosed Nuclei (%): 15%
  Population Tubulin-Different-Phenotype (%): 53%
  Total Cell Count: 359
[9]
  Population Apoptotic (%): 27%
  Population Fragmented Nuclei (%): 13%
  Population Healthy Nuclei (%): 78%
  Population Hoechst High Intensity Objects (%): 2%
  Population Membrane Permeable-Phenotype (%): 0%
  Population Mitochondria Different-Phenotype (%): 23%
  Population Mitotic Cells (%): 72%
  Population Normal (%): 97%
  Population Pyknosed Nuclei (%): 7%
  Population Tubulin-Different-Phenotype (%): 14%
  Total Cell Count: 721
[10]
  Population Apoptotic (%): 20%
  Population Fragmented Nuclei (%): 11%
  Population Healthy Nuclei (%): 82%
  Population Hoechst High Intensity Objects (%): 3%
  Population Membrane Permeable-Phenotype (%): 2%
  Population Mitochondria Different-Phenotype (%): 31%
  Population Mitotic Cells (%): 80%
  Population Normal (%): 96%
  Population Pyknosed Nuclei (%): 6%
  Population Tubulin-Different-Phenotype (%): 15%
  Total Cell Count: 663
[11]
  Population Apoptotic (%): 70%
  Population Fragmented Nuclei (%): 15%
  Population Healthy Nuclei (%): 72%
  Population Hoechst High Intensity Objects (%): 8%
  Population Membrane Permeable-Phenotype (%): 0%
  Population Mitochondria Different-Phenotype (%): 66%
  Population Mitotic Cells (%): 29%
  Population Normal (%): 91%
  Population Pyknosed Nuclei (%): 12%
  Population Tubulin-Different-Phenotype (%): 54%
  Total Cell Count: 497
[12]
  Population Apoptotic (%): 57%
  Population Fragmented Nuclei (%): 11%
  Population Healthy Nuclei (%): 75%
  Population Hoechst High Intensity Objects (%): 6%
  Population Mitochondria Different-Phenotype (%): 63%
  Population Mitotic Cells (%): 42%
  Population Normal (%): 93%
  Population Tubulin-Different-Phenotype (%): 45%
  Total Cell Count: 450
